Source: PubChem BioAssay (Columbia University Molecular Screening Center)
Insulin prom act: TRM-6 insulin promoter activation | TRM-6 cells (human fetal islet line), insulin promoter eGFP reporter, imaging; plate-scaled: unstimulated 0, stimulated control 100 | activation, % at 2 µM | actives 0.81% (n = 130,000);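 active means activation at 2 µM above a set limit, confirmed on inspection of the cell images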;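 further: share of cells whose green reporter signal exceeds an intensity cutoff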
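Material: TRM-6 insulin promoter–eGFP reporter cells. Buffer or medium: Low-glucose (5.5 mM) medium with tamoxifen. Probe or stimulus: tamoxifen at 0.75 µM added at seeding for reporter induction. Times: tamoxifen pre-incubation 15 h overnight, then compound exposure 48 h at 37 °C. Detection: high-content imaging of fixed cells with Hoechst nuclear stain.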
* hit, by the source's call; [ ] = remark or other dose. Only a selection was taken, and hits are over-represented in it overall.

SMILES	Insulin prom act
COc1ccc(C)cc1NC(=O)NCc1ccc(F)cc1	7
CCOC(=O)C(Cc1ccc(Cl)cc1Cl)c1ccno1 (centres undefined)	0
CCN(CC)S(=O)(=O)c1ccc(C(=O)OCCN2C(=O)c3cccc4c(N5CCOCC5)ccc(c34)C2=O)cc1	0
Cn1cc(/C=C2/SC(=O)N(CC(=O)Nc3ccc4c(c3)OCO4)C2=O)c2ccccc21	4
CCN(CC)C(=O)c1sc2c(c1C)c(=O)n(-c1ccc(C)c(C)c1)c(=O)n2CC(=O)NCC1CCCO1 (centres undefined)	-83
COCCNC(=O)/C(C#N)=C/c1ccc(OCC(=O)NC2CCCCC2)cc1	129
CC(=O)c1ccc(NC(=O)CCCN2C(=O)/C(=C/C(C)=C/c3ccccc3)SC2=S)cc1	0
CCOC(=O)/C(C#N)=C/c1cccc(F)c1	7
O=C(CCC1CCCC1)Nc1ccc([N+](=O)[O-])cn1	-3
CCCCC(c1nnnn1CCOC)N1CCN(Cc2ccccc2)CC1 (centres undefined)	0
CCOC(=O)c1ccc(NC(=O)NS(=O)(=O)c2ccc(C)cc2)cc1	0
CN(C)CCCNC(=O)C(=O)NCC1CCCO1 (centres undefined)	294*
CCOC(=O)c1cc(C)n(-n2cnnc2)c1C	-26
COc1ccc(S(=O)(=O)N2CCCC2C(=O)Nc2ccc(C(C)=O)cc2)cc1 (centres undefined)	-71
CC1(C)CC(=O)c2cc(C(=O)N3CCCCC3)c(=O)n(-c3ccc(Cl)cc3)c2C1	164*
COc1ccc(/C=N/NC(=O)c2nonc2C)cc1	5
COc1ccc(NC(=O)CSc2nnc(-c3ccncc3)n2C)cc1	0
CC1CCCC(C)N1C(=O)C1CCCCC1 (centres undefined)	-7
COc1ccc(C(=O)Sc2nncc3ccccc23)cc1	0
Cn1c2c(c(=O)n(C)c1=O)C(c1ccccc1OC(F)F)C1=C(CCCC1=O)N2 (centres undefined)	-50
CCn1c(=NC(=O)CSC(C)=O)sc2cc(F)ccc21	79*
Nc1c(C(=O)Nc2ccccc2)sc2nc(-c3ccco3)ccc12	-80
Cc1cc(C(C)(C)C)oc1C(=O)NCCCNC(=O)c1oc(C(C)(C)C)cc1C	-10
N/C(=N\OC(=O)c1ccc(Br)cc1)c1ccccc1	-3
COc1cc([N+](=O)[O-])ccc1NC(=O)CCCOc1cccc(C)c1	-8
SMILES	Insulin prom act
O=C(CNC(=S)N(Cc1ccccc1F)C1CCCCC1)NCCCN1CCOCC1	0
O=[N+]([O-])c1ccc(N/N=C/c2sc(N3CCOCC3)nc2-c2ccccc2)c(S(=O)(=O)Nc2ccc(Cl)cc2)c1	488*
N#C/C(=C\C1=C(N2CCOCC2)C(=C\c2ccc(Cl)cc2)/CC1)C(=O)Nc1ccccc1F	614*[fluoresces]
O=C(NCCc1ccccc1)c1oc2ccccc2c1COc1ccccc1	80*
Cc1nn(Cc2ccccc2)c(C)c1NC(=O)CCCn1nc([N+](=O)[O-])c(Cl)c1C	0
O=C1C2C3C=CC(C3)C2C(=O)N1c1ccc(N2CCN(c3ccccn3)CC2)c([N+](=O)[O-])c1 (centres undefined)	-85
O=S(=O)(Nc1cc(C(F)(F)F)ccc1N1CCOCC1)c1ccc2ccccc2c1	386*
N#C/C(=C\c1cn(Cc2ccccc2F)c2ccccc12)C(=O)NCc1ccco1	7
CCOc1cc(C(=O)N(C)c2ccccc2)cc(OCC)c1OCC	158
CN(C)c1nnc(-c2ccc(Cl)cc2)o1	-6
COc1ccc(OC)c(/C=N/N(C)c2ccccc2)c1	132*
COCCn1c(C)cc(C(=O)CN2CCCCC2)c1C	7
COc1ccc(/C=N/n2c(N)nc3ccccc32)cc1OC	-75
CCCCOCCCNC(=O)c1ccc([N+](=O)[O-])c(C)c1	7
CC(=O)Nc1ccc2ccc3cccc4ccc1c2c34	-79
CCCCN1C(=O)C2C(C(=O)Nc3cccc(OC)c3)C3C=CC2(O3)C1C(=O)NC1CCCCC1C (centres undefined)	126
COc1cc(CNCc2cccs2)ccc1OCC(=O)NC(C)(C)C	125*
CN(C)S(=O)(=O)c1ccc(NC(=O)CN2CCCc3ccccc32)cc1	383*
O=C(O)C(Cc1c[nH]c2ccccc12)N1C(=O)C2C3c4ccccc4C(c4ccccc43)C2C1=O (centres undefined)	-6
CCOC(=O)N1CCN(/C=C(\C#N)c2nc3ccccc3s2)CC1	7
COc1cc(/C=C/C(=O)O)ccc1OCc1cnc(Cl)s1	0
COc1ccc(C(=O)/C=C/Nc2cccc(O)c2)cc1	80*
CC(C)C(=O)NC(NC(=O)C(C)C)c1ccc([N+](=O)[O-])cc1	0
O=C(NN1C(=O)c2ccc(-c3ccc4c(c3)C(=O)N(NC(=O)c3cccnc3)C4=O)cc2C1=O)c1cccnc1	6
CC[n+]1c(/C=C/C=C/N(C(C)=O)c2ccccc2)sc2cc(OC)ccc21	270*
SMILES	Insulin prom act
Cc1ccc(NC(=O)CCC(=O)OCC(=O)c2ccc(-c3ccccc3)cc2)cc1	-24
CCS(=O)(=O)CCSC(=N)N	-9
O=C(CN1C2=NCCCN2c2ccccc21)c1cccc(Br)c1	-8
CCN(CCNC(=O)C1CCC(=O)N1Cc1ccc(C)cc1)c1ccccc1 (centres undefined)	0
C=CCn1c(SCC(=O)NCc2ccc3c(c2)OCO3)nnc1-c1cccnc1	-76
CCS(=O)(=O)c1ccc(-c2csc(-c3ccccc3)n2)c(Cl)c1Cl	-5
COCc1cc(C)nc(SCC[N+](C)(C)CC(=O)Nc2ccccc2)c1C#N	8
CN(C)CCCNc1cn[nH]c(=O)c1Cl	9
O=C(CCCN1C(=O)c2ccccc2C1=O)NCCN1C(=O)S/C(=C\c2cccs2)C1=O	3
Cc1[nH]c2ccccc2c1C(=O)COC(=O)Cn1c(C(F)(F)F)nc2ccccc21	-7
CCn1c(SCC(=O)Nc2nc3ccc(C)cc3s2)nc2c(c1=O)SC(C)C2 (centres undefined)	0
N#C/C(=C/c1ccc(-c2ccccc2)o1)c1nc(-c2cccs2)cs1	456*
O=C(O)CNC(=O)c1ccc(N2CCOCC2)cc1[N+](=O)[O-]	7
COc1ccc(CCNC(=O)/C=C/C(=O)O)cc1	0
COc1cc2c3nnc(-c4ccccc4)c-3cn(Cc3ccc(F)cc3)c2cc1OC	6
CCCSc1nnc(CN2CCOCC2)n1C	419*
N=C1C(=O)OCC1c1ccccc1NC(=O)c1ccccc1 (centres undefined)	0
Cc1ccc(NC(=O)C(Cc2ccccc2)N2C(=O)C3C4CCC(C4)C3C2=O)cc1Cl (centres undefined)	-8
CCN1/C(=C/c2ccc3cc(C)ccc3[n+]2C)Sc2ccc3sccc3c21	376*
CN(C(=S)Nc1ccccc1)c1ccccc1	-7
O=C(c1ccc(COc2ccccc2Br)o1)N1CCN(c2ccccn2)CC1	3
COCC(C)NC(=O)NC1(C(F)(F)F)Oc2ccc(Cl)cc2O1 (centres undefined)	-71
CC(CS(=O)(=O)c1ccc2ccccc2c1)N1CCN(C2CCCCC2)CC1 (centres undefined)	0
CCOC(=O)c1c(NC(=S)Nc2ccccc2)sc2c1CCN(CCc1ccccc1)C2	233*
CCOC(=O)C1CCCN(CCC(=O)Nc2cccc(F)c2)C1 (centres undefined)	-9
O=C(c1ccccn1)N(CC1CCCO1)C1(C(=O)NC2CCCCC2)CCCCC1 (centres undefined)	7
C=CCn1c(CCCNC(=O)c2ccccc2OC)nc2ccccc21	0
